Blank lines part the entries; values can stand above or below the molecule they belong to.
Tests used:
Type in all cases: ADME, organism-based, Macaca mulatta
[1] = Drug level in normal rhesus monkey parietal cortex assessed as standard uptake value at 96.3 MBq, iv after 42.5 mins by microPET; settings: in vivo
[2] = Drug level in normal rhesus monkey pons assessed as standard uptake value at 96.3 MBq, iv after 125 mins by microPET; settings: in vivo
[3] = Drug level in normal rhesus monkey pons assessed as standard uptake value at 96.3 MBq, iv after 47.5 mins by microPET; settings: in vivo
[4] = Drug level in normal rhesus monkey frontal cortex assessed as standard uptake value at 96.3 MBq, iv after 57.5 mins by microPET; settings: in vivo
[5] = Drug level in normal rhesus monkey white matter assessed as standard uptake value at 96.3 MBq, iv after 3.5 mins by microPET; settings: in vivo
[6] = Drug level in normal rhesus monkey white matter assessed as standard uptake value at 96.3 MBq, iv after 8 mins by microPET; settings: in vivo
[7] = Drug level in normal rhesus monkey frontal cortex assessed as standard uptake value at 96.3 MBq, iv after 10 mins by microPET; settings: in vivo
[8] = Drug level in normal rhesus monkey cerebellum assessed as standard uptake value at 96.3 MBq, iv after 125 mins by microPET; settings: in vivo
Outline: (§1)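 One normal rhesus monkey, each tracer given iv via the vena saphena (81.2, 96.3 or 109.4 MBq), with 1 day between tracer injections. Dynamic brain μPET over 180 min used frames of 5 × 60 s, 5 × 120 s, 9 × 300 s and 12 × 600 s. Images were reconstructed by filtered back projection with a RAMP filter. Regional time-activity curves were expressed as SUV.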

[9] = Drug level in normal rhesus monkey pons assessed as standard uptake value at 96.3 MBq, iv after 22.5 mins by microPET; settings: in vivo, 0.375 h
[10] = Drug level in normal rhesus monkey thalamus assessed as standard uptake value at 96.3 MBq, iv after 1.5 mins by microPET; settings: in vivo, 0.025 h
[11] = Drug level in normal rhesus monkey parietal cortex assessed as standard uptake value at 109.4 MBq, iv after 123 mins by microPET; settings: in vivo, 2.05 h
[12] = Drug level in normal rhesus monkey frontal cortex assessed as standard uptake value at 109.4 MBq, iv after 129 mins by microPET; settings: in vivo, 2.15 h
[13] = Drug level in normal rhesus monkey cerebellum assessed as standard uptake value at 109.4 MBq, iv after 81 mins by microPET; settings: in vivo, 1.35 h
[14] = Drug level in normal rhesus monkey pons assessed as standard uptake value at 109.4 MBq, iv after 32.5 mins by microPET; settings: in vivo
[15] = Drug level in normal rhesus monkey thalamus assessed as standard uptake value at 109.4 MBq, iv after 0.125 mins by microPET; settings: in vivo, 7 s
[16] = Drug level in normal rhesus monkey parietal cortex assessed as standard uptake value at 109.4 MBq, iv after 0.375 mins by microPET; settings: in vivo, 22 s
[17] = Drug level in normal rhesus monkey white matter assessed as standard uptake value at 109.4 MBq, iv after 0.875 mins by microPET; settings: in vivo, 52 s
[18] = Drug level in normal rhesus monkey frontal cortex assessed as standard uptake value at 109.4 MBq, iv after 3.5 mins by microPET; settings: in vivo; outline: as §1
[19] = Drug level in normal rhesus monkey thalamus assessed as standard uptake value at 109.4 MBq, iv after 87 mins by microPET; settings: in vivo, 1.45 h
[20] = Drug level in normal rhesus monkey pons assessed as standard uptake value at 109.4 MBq, iv after 0.375 mins by microPET; settings: in vivo, 22 s
[21] = Drug level in normal rhesus monkey cerebellum assessed as standard uptake value at 81.2 MBq, iv after 145 mins by microPET; settings: in vivo; outline: as §1
[22] = Drug level in normal rhesus monkey parietal cortex assessed as standard uptake value at 81.2 MBq, iv after 47.5 mins by microPET; settings: in vivo
[23] = Drug level in normal rhesus monkey frontal cortex assessed as standard uptake value at 81.2 MBq, iv after 0.5 mins by microPET; settings: in vivo
Outline: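 Single normal rhesus monkey; each tracer given iv via the vena saphena, with 1 day between tracer injections. Dynamic μPET ran 180 min (5×60 s, 5×120 s, 9×300 s, 12×600 s). Images were reconstructed by filtered back projection with a RAMP filter. Regional time-activity curves were expressed as SUV.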

[24] = Drug level in normal rhesus monkey cerebellum assessed as standard uptake value at 81.2 MBq, iv after 8 mins by microPET; settings: in vivo; outline: as §1
[25] = Drug level in normal rhesus monkey frontal cortex assessed as standard uptake value at 81.2 MBq, iv after 42.5 mins by microPET; settings: in vivo
[26] = Drug level in normal rhesus monkey parietal cortex assessed as standard uptake value at 81.2 MBq, iv after 42.5 mins by microPET; settings: in vivo
[27] = Drug level in normal rhesus monkey white matter assessed as standard uptake value at 81.2 MBq, iv after 17.5 mins by microPET; settings: in vivo
[28] = Drug level in normal rhesus monkey pons assessed as standard uptake value at 152.9 MBq, iv after 8 mins by microPET; settings: in vivo
[29] = Drug level in normal rhesus monkey white matter assessed as standard uptake value at 152.9 MBq, iv after 57.5 mins by microPET; settings: in vivo
[30] = Drug level in normal rhesus monkey pons assessed as standard uptake value at 152.9 MBq, iv after 6 mins by microPET; settings: in vivo, 0.1 h
[31] = Drug level in normal rhesus monkey thalamus assessed as standard uptake value at 152.9 MBq, iv after 1.5 mins by microPET; settings: in vivo, 0.025 h
[32] = Drug level in normal rhesus monkey frontal cortex assessed as standard uptake value at 152.9 MBq, iv after 8 mins by microPET; settings: in vivo
Outline: (§2)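 Single normal rhesus monkey; tracer given iv via the vena saphena, 1 day apart from the other tracer injections. Dynamic μPET ran 90 min (5×60 s, 5×120 s, 9×300 s, 3×600 s). Images were reconstructed by filtered back projection with a RAMP filter. Regional time-activity curves were expressed as SUV.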

[33] = Drug level in normal rhesus monkey thalamus assessed as standard uptake value at 152.9 MBq, iv after 4.5 mins by microPET; settings: in vivo, 0.075 h
[34] = Drug level in normal rhesus monkey frontal cortex assessed as standard uptake value at 152.9 MBq, iv after 27.5 mins by microPET; settings: in vivo; outline: as §2
[35] = Drug level in normal rhesus monkey frontal cortex assessed as standard uptake value at 152.9 MBq, iv after 85 mins by microPET; settings: in vivo; outline: as §2
[36] = Drug level in normal rhesus monkey pons assessed as standard uptake value at 152.9 MBq, iv after 4.5 mins by microPET; settings: in vivo, 0.075 h
[37] = Drug level in normal rhesus monkey thalamus assessed as standard uptake value at 152.9 MBq, iv after 2.5 mins by microPET; settings: in vivo

SUV [1]: 1.79
SUV [2]: 1.88
SUV [3]: 1.84
SUV [4]: 2.01
SUV [5]: 1.15
SUV [6]: 1.16
SUV [7]: 2.13
SUV [8]: 0.9
SUV [9]: 1.78
SUV [10]: 1.55
SMILES: CN(C)c1ccc2nc(-c3ccc([18F])cc3)sc2c1

SUV [11]: 3.56
SUV [12]: 4.06
SUV [13]: 2.87
SUV [14]: 4.74
SUV [15]: 0
SUV [16]: 0.34
SUV [17]: 1.16
SUV [18]: 4.99
SUV [19]: 4.98
SUV [20]: 0.4
SMILES: Nc1ccc2nc(-c3ccc([18F])cc3)sc2c1

SUV [21]: 1.602
SUV [22]: 3.676
SUV [23]: 0.756
SUV [24]: 2.781
SUV [25]: 5.476
SUV [26]: 3.863
SUV [27]: 3.647
SMILES: CNc1ccc2nc(-c3ccc([18F])cc3)sc2c1

SUV [28]: 2.153
SUV [29]: 0.957
SUV [30]: 2.044
SUV [31]: 0.487
SUV [32]: 2.29
SUV [33]: 2.075
SUV [34]: 1.215
SUV [35]: 0.625
SUV [36]: 2.008
SUV [37]: 1.195
SMILES: [11CH3]Nc1ccc(-c2nc3ccc(O)cc3s2)cc1 [PITTSBURGH COMPOUND B]

— ChEMBL document CHEMBL1154674, “Synthesis and evaluation of three 18F-labeled aminophenylbenzothiazoles as amyloid imaging agents” (J Med Chem, 2009)
